KCNK3 block: human KCNK3 channel inhibition, primary screen; O14649; CHO-KCNK3 thallium flux, FluxOR fluorescence; hits give low values; B-score at 10 µM; 0.84% of 340,000 active; AID 602410;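 active means B-score under library mean minus 4 SD, starting fluorescence ratio at most library mean plus 5 SD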;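 further: more negative B-score means stronger inhibition of thallium flux through KCNK3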
Target sequence (O14649 whole entry, looked up): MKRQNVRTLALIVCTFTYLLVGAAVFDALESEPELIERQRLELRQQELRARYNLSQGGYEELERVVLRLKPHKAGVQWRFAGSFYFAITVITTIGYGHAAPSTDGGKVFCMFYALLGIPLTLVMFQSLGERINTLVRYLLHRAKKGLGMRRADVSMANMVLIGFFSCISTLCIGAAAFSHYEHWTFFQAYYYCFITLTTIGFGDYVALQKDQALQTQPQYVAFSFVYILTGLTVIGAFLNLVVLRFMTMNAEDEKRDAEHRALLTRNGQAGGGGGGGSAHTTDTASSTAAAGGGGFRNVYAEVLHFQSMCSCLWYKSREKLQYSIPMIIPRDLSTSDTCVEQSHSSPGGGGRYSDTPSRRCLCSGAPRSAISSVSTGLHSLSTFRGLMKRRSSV
Kir21 inh: Kir2.1 (mouse) channel inhibition | P35561 | 0.85% of 310,000 active | HEK293-Kir2.1, FluxOR thallium flux fluorescence; hits give low values | B-score at 10 µM;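 active means fluorescence ratio B-score at or below minus 3 SD of library scores, with starting-brightness B-score within 2 SD, cut at about -4.2 in these data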;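 further: channel flux triggered by added potassium and thallium sulfate stimulus; B-score of peak minus minimum fluorescence over baseline after thallium stimulus; more negative B-score means stronger Kir2.1 block with less thallium influx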
KCNQ1 inh: blocks the human KCNQ1 potassium channel. P51787. 1.3% of 310,000 active. AID 2642. B-score at 10 µM. CHO-K1 KCNQ1, FluxOR thallium flux fluorescence; hits give high values;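 active means compounds whose thallium flux B-score, printed positive for inhibition, exceeds three library SD while starting fluorescence stays within three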;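 further: channel opened by potassium depolarization with thallium stimulus after 20 min compound exposure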
KCNK9 block: inhibitors of human KCNK9 two-pore domain potassium channel; 1.2% of 310,000 active; B-score at 10 µM; Q9NPC2; HEK293 KCNK9, FluxOR thallium flux fluorescence; hits give low values;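 active means ratio B-score over 3 SD below the library mean, with starting fluorescence within 5 SD of its mean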;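 further: negative B-score means less thallium flux so channel inhibition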
KCNQ1 pot: potentiates or activates the human KCNQ1 potassium channel | P51787 | B-score at 10 µM | 0.35% of 310,000 active | CHO-K1 KCNQ1, thallium flux FluxOR fluorescence; hits give high values;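 active means fluorescence ratio B-score, a plate-corrected score, at least three library SD, with initial intensity B-score within 5 SD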
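Assay system: CHO-K1 cells stably expressing KCNQ1. Medium: assay buffer for compound exposure, DMSO matched across wells. Timing: 37 °C overnight plating, 90-min dark dye load, 20-min compound pretreatment. Signal: kinetic FluxOR fluorescence, 10 s baseline plus 110 s post-stimulus.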
hERG protect: hERG (human) protection from proarrhythmic block. activation (rescue from dofetilide block), less the hit threshold, % at 10 µM. Q12809. 0.51% of 310,000 active. CHO-hERG, FluxOR thallium flux, dofetilide IC70 present;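 active means activation above the mean of controls blocked by dofetilide plus 5 SD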;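 further: thallium influx through hERG after potassium depolarization seen as dye fluorescence rise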
An asterisk follows results filed as active. An excerpt weighted towards active compounds, which were near 3.7% of everything screened.

`CCOC(=O)CS(=O)(=O)c1nc(-c2ccc(F)cc2)cc(C(F)(F)F)n1` gave KCNK3 block inactive, Kir21 inh -4.48*, KCNQ1 inh inactive, KCNK9 block inactive, KCNQ1 pot 9* and hERG protect -26.0.
Screening COc1ccc(CN2C(=O)c3ccccc3C(/C=N/OCc3ccc(Cl)cc3)C2=O)cc1 (stereo unspecified) returned KCNK3 block inactive, Kir21 inh -0.49, KCNQ1 inh 7*, KCNK9 block inactive, KCNQ1 pot inactive and hERG protect -12.6.
CCN(CC(=O)Nc1cc(C)on1)CC(=O)Nc1ccccc1C(F)(F)F was read as KCNK3 block inactive.
For O=C(N[C@H]1C/C=C\C[C@@H](CC(=O)N(CCO)Cc2ccccc2)C(=O)NC[C@H](c2ccccc2)OC1=O)OCC1c2ccccc2-c2ccccc21 the results were KCNK3 block inactive.
For CC1CCCCC1NC(=O)Cn1nc(-c2ccccc2)ccc1=O (stereo unspecified) the results were KCNK3 block inactive, Kir21 inh -0.04, KCNQ1 inh inactive, KCNK9 block inactive, KCNQ1 pot inactive and hERG protect 4.9*.
For O=C(COc1ccc2ccccc2c1Br)Nc1cccnc1 the results were KCNK3 block inactive, Kir21 inh 0.12, KCNQ1 inh inactive, KCNK9 block inactive, KCNQ1 pot inactive and hERG protect 23.4*.
For O=Nc1c(O)[nH]c2ccc(Cl)c(Cl)c12 the results were KCNK3 block inactive.
O=C(Nc1cc(Oc2ccc(Cl)cc2)cc([N+](=O)[O-])c1)c1ccco1 was read as KCNK3 block inactive, Kir21 inh 0.79, KCNQ1 inh inactive, KCNK9 block -6.99*, KCNQ1 pot inactive and hERG protect -10.6.
`O=C(NC1CCN(Cc2ccccc2)CC1)c1cccc(Br)c1` gave KCNK3 block inactive, Kir21 inh -4.64*, KCNQ1 inh inactive, KCNK9 block inactive, KCNQ1 pot inactive and hERG protect -11.3.
For CCn1c(SCC(=O)Nc2nc3ccccc3s2)nc2c(c1=O)SC(C)C2 (stereo unspecified) the results were Kir21 inh 1.95, KCNQ1 inh inactive, KCNK9 block inactive, KCNQ1 pot inactive and hERG protect -6.9.
Screening CCN1CCN(C(c2cccs2)C(C)NC(=S)Nc2cc(C)ccc2C)CC1 (stereo unspecified) returned KCNK3 block inactive, Kir21 inh -5.52*, KCNQ1 inh inactive, KCNK9 block inactive, KCNQ1 pot inactive and hERG protect -7.5.
For C=C(C)C(=O)OCC(=O)NCc1ccccc1 the results were KCNK3 block inactive, Kir21 inh 0.14, KCNQ1 inh inactive, KCNK9 block inactive, KCNQ1 pot inactive and hERG protect -9.8.
Screening C(=C\c1ccccc1)/CSc1nnc(-c2ccccc2)n1Cc1ccco1 returned KCNK3 block inactive, Kir21 inh -5.43*, KCNQ1 inh inactive, KCNK9 block inactive, KCNQ1 pot inactive and hERG protect -10.7.
Screening CCCCNC(=O)C(C#N)c1nc2ccccc2nc1N1CCN(Cc2ccc3c(c2)OCO3)CC1 (stereo unspecified) returned KCNK3 block inactive.
CC(C)c1ccc(NC(=O)c2ccc(Br)o2)cc1 was read as KCNK3 block inactive, Kir21 inh 2.01, KCNQ1 inh inactive, KCNK9 block inactive, KCNQ1 pot inactive and hERG protect -4.7.
`CC(C)NC(=O)CSc1nc(Cc2cccs2)nc2ccccc12` gave KCNK3 block inactive, Kir21 inh -4.62*, KCNQ1 inh inactive, KCNK9 block inactive, KCNQ1 pot inactive and hERG protect -4.5.
Screening Cc1ccc2cc(C#N)c(N3CCCC3)nc2c1C returned KCNK3 block inactive, Kir21 inh 2.04, KCNQ1 inh inactive, KCNK9 block inactive, KCNQ1 pot inactive and hERG protect -1.0.

Screening results from PubChem BioAssay.
